Results from different studies.
In brackets after ≈: the same amount, converted by molar mass.

O=C(O)CNc1ccc(-c2nc(-c3ccc(Oc4ccccc4)cc3)no2)cc1
MIC (Clostridioides difficile; microbial growth, broth dilution; 48 h): 13 mg/L (≈ 33.6 µM)

CC1(C)OB(c2ccc(CNS(=O)(=O)c3cc(C(=O)Nc4cc(F)c(F)c(F)c4)ccc3F)cc2)OC1(C)C
EC50 (Hepatitis B virus; viral replication, inhibitor, qPCR; HePAD38; 6 days): 0.49 µM

Cc1ccc(C)n1-c1ccc(-c2n[nH]c(=S)[nH]2)cc1
MIC (Saccharomyces cerevisiae; microbial growth, broth dilution; ATCC9763): > 500 mg/L

O=C(N/N=C/c1ccc([N+](=O)[O-])o1)c1ccc(O)cc1
MIC90 (Aliivibrio fischeri; microbial growth): 7.8 mg/L (≈ 28.3 µM)

O=C(O)CCc1ccccc1Oc1ccc(-c2noc(-c3ccc(O)cc3)n2)cc1
MIC (Clostridioides difficile; microbial growth, broth dilution; 48 h): 4 mg/L (≈ 9.94 µM)

O=C(Nc1cc(F)c(F)c(F)c1)c1ccc(F)c(S(=O)(=O)NCc2ccc(B(O)O)cc2)c1
EC50 (Hepatitis B virus; viral replication, inhibitor, qPCR; HePAD38; 6 days): 0.38 µM

Nc1ccn([C@@H]2CS[C@H](CO)O2)c(=O)n1
IC50 (Hepatitis B virus; viral replication, qPCR; HepG2.2.15; 6 days): 7.37 µM

COc1c(N2C[C@@H]3CCCN[C@@H]3C2)c(F)cc2c(=O)c(C(=O)O)cn(C3CC3)c12
MIC90 (Aliivibrio fischeri; microbial growth): 0.06 mg/L (≈ 0.149 µM)

Cc1ccc(C)n1-c1ccc(-c2nnc(-c3ccccc3[N+](=O)[O-])[nH]2)cc1
MIC (Saccharomyces cerevisiae; microbial growth, broth dilution; ATCC9763): 31.2 mg/L (≈ 87 µM)

Cl.NCCc1ccccc1Oc1ccc(-c2noc(-c3ccc(O)cc3)n2)cc1
MIC (Clostridioides difficile; microbial growth, broth dilution; 48 h): 8 mg/L
